# 697 NFkB inh = inhibitors of the PMA/ionomycin-induced NF-kB reporter in 697 B cells; inhibition, % at 4 µM; 697 B-cell NF-kB luciferase reporter, 16 h; 330,000 tested, 0.33% active; AID 435022; in the data active = inhibition above about 35%
# NR2E3 ag-1 = human photoreceptor-specific nuclear receptor agonism | Q9Y5X4 | CHO-S Gal4-NCOR/VP16-NR2E3 two-hybrid, luciferase | inhibition of corepressor binding, % at 3.98 µM | 360,000 tested, 0.35% active | AID 602229;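 active = inhibition above the mean of all tested compounds plus 3 SD, cut at about 70% in these data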;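 note: 0% = DMSO with NR2E3 transfected cells and 100% = cells lacking NR2E3 construct; higher means lower luciferase signal from less NR2E3 corepressor binding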
# Target sequence (Q9Y5X4 whole entry, looked up, the tested form may be a part): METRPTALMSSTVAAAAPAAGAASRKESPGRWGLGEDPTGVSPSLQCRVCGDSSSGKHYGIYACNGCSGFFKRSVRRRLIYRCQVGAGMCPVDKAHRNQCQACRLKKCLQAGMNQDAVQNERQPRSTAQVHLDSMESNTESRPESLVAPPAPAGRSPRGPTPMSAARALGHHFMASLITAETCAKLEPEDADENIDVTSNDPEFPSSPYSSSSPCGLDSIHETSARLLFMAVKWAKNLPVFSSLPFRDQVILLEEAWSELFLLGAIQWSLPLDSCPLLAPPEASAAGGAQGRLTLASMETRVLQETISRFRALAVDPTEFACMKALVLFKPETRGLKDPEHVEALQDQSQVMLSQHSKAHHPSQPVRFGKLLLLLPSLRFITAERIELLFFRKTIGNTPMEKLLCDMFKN
# Gli-Sufu antag = antagonists of Gli-Sufu signaling | Sufu-KO-LIGHT fibroblasts, Gli luciferase reporter luminescence | inhibition, % at 5 µM | 340,000 tested, 0.74% active;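 active = inhibition above about 55%, limit read from the data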;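 note: 0% = DMSO-treated cells and 100% = wells with medium but no cells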
# NR2E3 ag-2 = activates human photoreceptor nuclear receptor NR2E3; Q9Y5X4; GST-NR2E3/biotin-RetCOR TR-FRET, 1536-well; inhibition of corepressor binding, % at 4.78 µM; 320,000 tested, 0.12% active;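 active = percent inhibition above the cutoff of mean plus 3 SD of all tested compounds, set per screening campaign, cut at about 20% in these data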;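 note: 0% = DMSO wells and 100% = biotin wells as full block of FRET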
#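 System: GST-tagged NR2E3 plus biotinylated RetCOR corepressor; Amount: 1.35 nM GST-tagged NR2E3 final; Dosing: single nominal compound dose of 4.8 µM; Schedule: 5 h incubation at 4 °C; Technique: TR-FRET with europium anti-GST and streptavidin-D2, 340 nm excitation; Controls: biotin wells as high control, 0.6% DMSO wells as low control.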
# GalR3 antag = antagonists of human GalR3 | 360,000 tested, 0.44% active | O60755 | inhibition, % at 3 µM | HEK293 GalR3-CNG cAMP membrane potential fluorescence; galR3 body fused to GalR1 C-terminus;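 active = inhibition above the screen-wide average plus 3 SD, cut at about 13% in these data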;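 note: forskolin and galanin both at EC90 stimulate the cells; cAMP rise reported by CNG channel membrane potential dye signal; 0% = forskolin plus galanin with DMSO and 100% = forskolin alone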
# Target sequence (O60755 1-299 limits assumed): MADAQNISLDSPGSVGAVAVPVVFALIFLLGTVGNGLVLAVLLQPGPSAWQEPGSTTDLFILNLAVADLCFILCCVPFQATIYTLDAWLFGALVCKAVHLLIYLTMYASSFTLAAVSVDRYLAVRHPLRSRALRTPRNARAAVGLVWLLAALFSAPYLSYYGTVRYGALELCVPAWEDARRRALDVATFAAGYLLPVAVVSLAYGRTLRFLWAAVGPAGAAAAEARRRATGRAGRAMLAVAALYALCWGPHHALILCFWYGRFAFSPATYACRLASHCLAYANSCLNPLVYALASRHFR
# Jurkat NFkB inh = lowers PMA/ionomycin-induced NF-kB signal in Jurkat cells. AID 435003. 330,000 tested, 0.53% active. inhibition, % at 4 µM. PMA/ionomycin-induced NF-kB luciferase reporter, luminescence; in the data active = inhibition above about 50%
# Gli antag conf = Gli-SUFU antagonism confirmation, single concentration; inhibition, % at 5 µM; Sufu-KO-LIGHT cells, Gli luciferase reporter, luminescence; shares compounds with Gli-Sufu antag; 2,500 tested, 40% active;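 active = mean inhibition at 5 µM reaching about 45%, limit read from the data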;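 note: plate controls were DMSO-treated cells for no effect and wells lacking cells for full effect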
# SufuKO cytotox = counter-screen for Gli-SUFU antagonists: cytotoxicity; shares compounds with Gli-Sufu antag; Sufu-KO-LIGHT cells cytotoxicity, ATP luminescence; AID 651994; 2,500 tested, 32% active; cytotoxicity, % at 5 µM;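 active = mean cytotoxicity at 5 µM above about 25%, limit read from the data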;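 note: cells exposed to compound overnight for roughly 16 to 18 hours; plate controls were DMSO wells with cells for no effect and medium without cells for full effect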
# Wnt3a cs = inhibits Wnt3a reporter, counter-screen for Gli-SUFU antagonists; inhibition, % at 6.25 µM; shares compounds with Gli-Sufu antag; 2,500 tested, 20% active; AID 651995; Wnt-LIGHT cells, Wnt3a-driven luciferase reporter, luminescence;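 active = mean inhibition above about 25%, limit read from the data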
# * hit, by the source's call; nt = no result shown. Shown are actives, neighbours in structure and some others; about 1.8% of the full set was active somewhere.
SMILES,697 NFkB inh,NR2E3 ag-1,Gli-Sufu antag,NR2E3 ag-2,GalR3 antag,Jurkat NFkB inh,Gli antag conf,SufuKO cytotox,Wnt3a cs
CC[C@H](C)[C@@H](C(=O)NCCCCCCCCCCC(=O)N1CCN(C(=O)OC(C)(C)C)CC1)n1cc(CCCCCNC(=O)OC(C)(C)C)nn1,-55,12,57*,4,-5,43,68*,15,37*
Cc1ccc2nc(-c3ccc(F)cc3)c(Cc3cccc(F)c3)n2c1,nt,nt,nt,nt,-9,nt,nt,nt,nt
C=C1C(=O)[C@@]23[C@H](O)C[C@@H]4C(C)(C)CC[C@H](O)[C@]4(C)[C@@H]2C[C@H](O)[C@@H]1[C@H]3O,-80,21,28,0,1,-12,nt,nt,nt
O=S(=O)(c1ccc(F)cc1)c1snnc1-c1ccccc1,nt,-3,3,1,0,nt,nt,nt,nt
Cc1ccccc1-c1cc2nc(Nc3ccc(F)cc3)n(C)c(=O)c2s1,nt,23,nt,nt,-5,nt,nt,nt,nt
CC(NC(=O)c1c(F)cccc1Cl)c1ccc(-n2ccnc2)cc1 (stereo not drawn),9,-2,9,4,1,-11,nt,nt,nt
COc1cc2ncnc(NCc3ccccc3C)c2cc1OC,12,-4,14,2,4,-1,nt,nt,nt
Cn1c(N)c(C(=O)COC(=O)c2ccc(-c3ccccc3)cc2)c(=O)n(C)c1=O,-6,22,11,nt,7,20,nt,nt,nt
OCC[C@H]1C[C@@H](O)[C@H](O)[C@]2(Cc3ccccc3CO2)O1,-4,20,9,2,-5,-7,nt,nt,nt
Cc1cc(=O)oc2cc(OCC3CC(c4ccc(N(C)C)cc4)=NO3)ccc12 (stereo not drawn),6,-5,99*,1,-3,0,0,17,-71
COc1cc(/C=C/C(=O)OCC(=O)N2CCN(S(=O)(=O)c3ccc(C)cc3C)CC2)cc(Cl)c1OC,10,7,2,nt,-2,6,nt,nt,nt
O=C(CN1C(=O)COc2ccc(S(=O)(=O)N3CCCCC3)cc21)NCc1ccc(Cl)cc1,-2,-6,59*,-1,-7,32,8,25*,-29
CC(CCc1ccccc1)NC(=O)C1CC1 (stereo not drawn),1,-4,61*,-1,-1,4,6,8,6
Cc1cc(N2CCC(C)CC2)nc(-c2ccccc2O)n1,8,-13,-1,1,9,3,nt,nt,nt
Oc1[nH]c2ccccc2c1N=Nc1ccccn1,nt,-30,-28,nt,-6,nt,nt,nt,nt
COc1ccc(OC)c(NC(=O)C2CCN(S(=O)(=O)c3c(C)noc3C)CC2)c1,13,3,94*,-1,8,7,25,-2,7
O=S(=O)(c1ccc(F)cc1)N1CCCC(CO)C1 (stereo not drawn),-24,0,52,3,-3,-7,12,2,-9
CCc1ccc(NC(=O)CSc2nc3ncc(Br)cc3[nH]2)cc1,11,-41,-10,3,-6,-7,nt,nt,nt
O=c1c2c([nH]c3ccccc13)CCC2,15,-10,60*,0,-3,4,30,6,6
O=C(NCc1ccc(F)cc1)C1CCN(S(=O)(=O)c2ccc3c(c2)OCCCO3)CC1,25,6,2,-4,-11,16,nt,nt,nt
O=C(Oc1ccccc1N1C(=O)C2CC=CCC2C1=O)c1ccc(Br)cc1 (stereo not drawn),-15,-7,52,-2,0,-3,17,11,-16
O=S(=O)(c1cc(Cl)ccc1Cl)N1CCCC1,-5,-5,5,3,-3,2,nt,nt,nt
COc1ccc(OCc2cc(C(=O)N3CCC(c4ccccc4)CC3)no2)c(Cl)c1,-61,-94,-8,1,3,-42,nt,nt,nt
Cc1ccnc2c(N3C(=O)C4C5c6ccccc6C(c6ccccc65)C4C3=O)cccc12 (stereo not drawn),-27,-17,2,4,-5,-10,nt,nt,nt
O=C(NCc1ccccc1)[C@H]1CCCN1C(=O)[C@H]1CCCN1C(=O)c1ccc(F)cc1,nt,nt,nt,nt,-7,nt,nt,nt,nt
SMILES,697 NFkB inh,NR2E3 ag-1,Gli-Sufu antag,NR2E3 ag-2,GalR3 antag,Jurkat NFkB inh,Gli antag conf,SufuKO cytotox,Wnt3a cs
COc1cccc(CN2CC(C(=O)NCCOc3ccccc3F)CCC2=O)c1 (stereo not drawn),-10,-8,59*,0,5,0,36,15,-39
COc1ccc(C2CC(c3ccco3)n3ncnc3N2)cc1 (stereo not drawn),-16,8,57*,3,-2,1,10,15,-3
COc1cc(-c2c(C(=O)c3ccccc3)[nH]c(N)c2C(=O)NCCc2c[nH]c3ccccc23)ccc1F,nt,nt,nt,nt,-8,nt,nt,nt,nt
CNC(=O)/C(C#N)=C/c1c(N(Cc2ccccc2)Cc2ccccc2)nc2c(C)cccn2c1=O,nt,-13,12,-2,-5,nt,nt,nt,nt
COc1ccc(C(=O)NCCc2nnc3ccc(SCC(=O)NCCc4ccc(OC)c(OC)c4)nn23)cc1,8,-15,-4,1,-4,-7,nt,nt,nt
Cc1csc(NC(=O)C2CC(=O)N(c3ccc(C)c(C)c3)C2)n1 (stereo not drawn),-9,-20,27,0,-3,12,nt,nt,nt
COc1ccc(-c2nc(CSCC(=O)NCC3CCCO3)c(C)o2)cc1OC (stereo not drawn),3,-14,3,0,-4,3,nt,nt,nt
CC(C)CC(C)N1CCC(n2nccc2NC(=O)CCc2ccccc2)CC1 (stereo not drawn),10,6,18,-1,-2,-14,nt,nt,nt
O=C(CCc1nc2ccccc2c(=O)[nH]1)OCc1ccc(-c2ccccc2)cc1,18,-19,96*,0,-1,-13,21,4,-36
Nc1ncnc2c1nc(N1CCCCC1)n2[C@@H]1O[C@H](CO)[C@@H](O)[C@H]1O,-1,3,-9,5,1,-6,nt,nt,nt
O=C(COC(=O)C1CCN(S(=O)(=O)c2ccc(Cl)c(C(F)(F)F)c2)CC1)NCC1CCCO1 (stereo not drawn),nt,5,nt,nt,-9,nt,nt,nt,nt
CCC(C)C(CO)NCCCn1cnc(C(=O)Nc2ccc(C)c(C)c2)n1 (stereo not drawn),nt,-13,-1,nt,-5,nt,nt,nt,nt
CCN(Cc1ccncc1)C(=O)c1cccc(S(=O)(=O)N2CCCCC2)c1,1,-23,95*,nt,-7,7,20,11,-17
COc1ccc(C2C=C(C)Nc3nc4ccccc4n32)cc1 (stereo not drawn),-12,-86,98*,3,-1,-28,9,24,-26
CC(=O)c1cc(-c2ccccc2)n(CCC(=O)NC2CCCCCCC2)c1C,8,-4,70*,-3,1,13,13,-10,-44
COc1ccccc1NC(=O)Nc1ccc(Cc2ccncc2)cc1,0,-42,50,-1,-4,-1,15,7,-38
C=Cn1cc[n+](CC(=O)c2ccc(-c3ccccc3)cc2)c1,-6,-6,53,9,-6,12,37,8,-29
COc1cccc(NC(=S)/C(=C(\[O-])c2cc(C)n(-c3ccccc3F)c2C)[n+]2ccc(N(C)C)cc2)c1,-16,-5,60*,-1,-1,-11,57*,33*,18

# Source: PubChem BioAssay (several laboratories)
